In brackets after ≈: the same amount, converted by molar mass. Peptide text beside a SMILES is read from it.
Assays:
[1] = Selectivity index, ratio of HC50 for New Zealand White rabbit RBC to MIC for methicillin-resistant Staphylococcus aureus DM 9808R
Outline: (§1)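 Ratio of HC50 to MIC. For HC50, fresh New Zealand White rabbit RBCs were pelleted (3000 rpm, 10 min), washed twice in PBS and mixed with serially diluted compounds (in DMF or PBS) at a final 4% v/v. After 60 min at 37 °C and centrifugation, supernatant absorbance was read at 576 nm. % hemolysis was normalised to 2% Triton X-100 (positive) and PBS/DMF (negative). MIC came from CA-MHB broth macrodilution, 24 h at 35 °C.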

Bacillus cereus = assay: Antibacterial activity against Bacillus cereus ATCC 11778 after 24 hrs by two fold dilution assay; format: functional; settings: ATCC 11778, 24 h
Outline: (§2)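 Broth macro-dilution per CLSI in cation-adjusted Mueller-Hinton broth; compounds dissolved in DMF, diluted in PBS to 1000 µg/mL stock, then serial 2-fold dilutions in CA-MHB in tubes. Inoculum from 18-20 h TSA colonies (direct colony suspension), adjusted to about 5× 10^5 CFU/mL. MIC read after 24 h at 35 °C as lowest concentration with no visible growth; biological replicates.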

[2] = Selectivity index, ratio of HC50 for New Zealand White rabbit RBC to MIC for Bacillus cereus ATCC 11778; outline: as §1
[3] = Selectivity index, ratio of HC50 for New Zealand White rabbit RBC to MIC for Staphylococcus aureus DM 4001R; outline: as §1
Staphylococcus aureus [4] = assay: Antibacterial activity against methicillin-resistant Staphylococcus aureus DM 21455 after 24 hrs by two fold dilution assay; format: functional; settings: DM 21455, 24 h
Outline: (§3)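 CLSI broth macrodilution in cation-adjusted Mueller-Hinton broth. Compounds were dissolved in DMF and diluted in PBS to a 1000 µg/mL stock, then serially 2-fold diluted in CA-MHB. The inoculum came from colonies on 18-20 h TSA plates (direct colony suspension), adjusted to ~5×10^5 CFU/mL. Incubation was 24 h at 35 °C. MIC is the lowest concentration with no visible growth versus control. Biological replicates.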

Staphylococcus aureus [5] = assay: Antibacterial activity against Staphylococcus aureus DM 4001R after 24 hrs by two fold dilution assay; format: functional; outline: as §3
Staphylococcus aureus [6] = assay: Antibacterial activity against methicillin-resistant Staphylococcus aureus DM 9808R after 24 hrs by two fold dilution assay; format: functional; outline: as §3
[7] = Selectivity index, ratio of HC50 for New Zealand White rabbit RBC to MIC for methicillin-resistant Staphylococcus aureus DM 21455; outline: as §1
Staphylococcus aureus [8] = assay: Antibacterial activity against Staphylococcus aureus ATCC 700699 infected in C57BL6 mouse cornea assessed as decrease in number of viable bacteria at 0.5% administered topically at 2 hrs interval for 4 times starting on day 1 post infection measured post last dose relative to control; format: functional, Mu50
Staphylococcus aureus [9] = assay: Ratio of MIC for Staphylococcus aureus ATCC 29213 after and before 15 serial passages; format: functional
Enterococcus faecium [10] = assay: Antibacterial activity against vancomycin A-resistant Enterococcus faecium VRE 1008 after 24 hrs by two fold dilution assay; format: functional; settings: VRE 1008, 24 h; outline: as §3
Staphylococcus aureus [11] = assay: Antibacterial activity against methicillin-resistant Staphylococcus aureus DB57964 after 24 hrs by two fold dilution assay; format: functional; settings: DB57964, 24 h; outline: as §3
Staphylococcus aureus [12] = assay: Antibacterial activity against methicillin-sensitive Staphylococcus aureus DM4299 after 24 hrs by two fold dilution assay; format: functional; settings: DM4299, 24 h; outline: as §3
Staphylococcus aureus [13] = assay: Antibacterial activity against methicillin-resistant Staphylococcus aureus ATCC 700699 after 24 hrs by two fold dilution assay; format: functional; settings: Mu50, 24 h; outline: as §3
Staphylococcus aureus [14] = assay: Antibacterial activity against methicillin-resistant Staphylococcus aureus DB6506 after 24 hrs by two fold dilution assay; format: functional; settings: DB6506, 24 h; outline: as §3
Staphylococcus aureus [15] = assay: Antibacterial activity against methicillin-sensitive Staphylococcus aureus ATCC 6538 after 24 hrs by two fold dilution assay; format: functional; settings: ATCC 6538, 24 h; outline: as §3
Enterococcus faecalis = assay: Antibacterial activity against Enterococcus faecalis ATCC 29212 after 24 hrs by two fold dilution assay; format: functional; settings: ATCC 29212, 24 h; outline: as §2
Staphylococcus aureus [16] = assay: Antibacterial activity against methicillin-resistant Staphylococcus aureus ATCC 43300 after 24 hrs by two fold dilution assay; format: functional; settings: ATCC 43300, 24 h; outline: as §3
Staphylococcus aureus [17] = assay: Antibacterial activity against methicillin-resistant Staphylococcus aureus ATCC BAA-38 after 24 hrs by two fold dilution assay; format: functional; settings: ATCC BAA-38, 24 h; outline: as §3
Enterococcus hirae = assay: Antibacterial activity against Enterococcus hirae ATCC 9790 after 24 hrs by two fold dilution assay; format: functional; settings: ATCC 9790, 24 h; outline: as §2
Staphylococcus aureus [18] = assay: Antibacterial activity against methicillin-resistant Staphylococcus aureus DB68004 after 24 hrs by two fold dilution assay; format: functional; settings: DB68004, 24 h; outline: as §3
Staphylococcus aureus [19] = assay: Antibacterial activity against methicillin-sensitive Staphylococcus aureus ATCC 29737 after 24 hrs by two fold dilution assay; format: functional; settings: ATCC 29737, 24 h; outline: as §3
Enterococcus faecium [20] = assay: Antibacterial activity against vancomycin A-resistant Enterococcus faecium VRE 1006 after 24 hrs by two fold dilution assay; format: functional; settings: VRE 1006, 24 h; outline: as §3
Staphylococcus aureus [21] = assay: Antibacterial activity against methicillin-sensitive Staphylococcus aureus ATCC 29213 after 24 hrs by two fold dilution assay; format: functional; settings: ATCC 29213, 24 h; outline: as §3
Enterococcus faecium [22] = assay: Antibacterial activity against vancomycin A-resistant Enterococcus faecium VRE 1007 after 24 hrs by two fold dilution assay; format: functional; settings: VRE 1007, 24 h; outline: as §3
Staphylococcus aureus [23] = assay: Antibacterial activity against methicillin-sensitive Staphylococcus aureus DM4400R after 24 hrs by two fold dilution assay; format: functional; outline: as §3
Staphylococcus aureus [24] = assay: Antibacterial activity against methicillin-sensitive Staphylococcus aureus DM4583R after 24 hrs by two fold dilution assay; format: functional; outline: as §3

Structure (SMILES)	MIC (Bacillus cereus) [µg/mL]	MIC (Staphylococcus aureus [4]) [µg/mL]	MIC (Staphylococcus aureus [5]) [µg/mL]	MIC (Staphylococcus aureus [6]) [µg/mL]	further results
COC(=O)[C@H](CCCNC(=N)N)NC(=O)COc1cc(OCC=C(C)C)cc2oc3cc(OCC=C(C)C)cc(OCC=C(C)C)c3c(=O)c12	1.56 (≈ 2.25 µM)	0.78 (≈ 1.13 µM)	1.56 (≈ 2.25 µM)	1.56 (≈ 2.25 µM)	Selectivity Index [1]: 21 to 42; Selectivity Index [2]: 21 to 42; Selectivity Index [3]: 21 to 42; Selectivity Index [7]: 21 to 42
CC[C@H](C)[C@H](NC(=O)CN)C(=O)NCC(=O)N[C@@H](CCCCN)C(=O)N[C@@H](Cc1ccccc1)C(=O)N[C@@H](CC(C)C)C(=O)N[C@@H](CCCCN)C(=O)N[C@@H](CCCCN)C(=O)N[C@@H](C)C(=O)N[C@@H](CCCCN)C(=O)N[C@@H](CCCCN)C(=O)N[C@@H](Cc1ccccc1)C(=O)NCC(=O)N[C@@H](CCCCN)C(=O)N[C@@H](C)C(=O)N[C@@H](Cc1ccccc1)C(=O)N[C@H](C(=O)N[C@@H](CCCCN)C(=O)N[C@H](C(=O)N[C@@H](CC(C)C)C(=O)N[C@@H](CCCCN)C(=O)N[C@@H](CCCCN)C(=O)O)[C@@H](C)CC)C(C)C (H-GIGKFLKKAKKFGKAFVKILKK-OH)	12.5 (≈ 5.04 µM)	12.5 (≈ 5.04 µM)	12.5 (≈ 5.04 µM)	25 (≈ 10.1 µM)	Activity (Staphylococcus aureus [8]): 93.3%
CCn1cc(C(=O)O)c(=O)c2cc(F)c(N3CCNCC3)cc21 [NORFLOXACIN]					Ratio (Staphylococcus aureus [9]): 128
COC(=O)[C@H](CCCNC(=N)N)NC(=O)[C@H](CCCNC(=N)N)NC(=O)COc1cc(OC/C=C(\C)CCC=C(C)C)cc2oc3cc(OC/C=C(\C)CCC=C(C)C)cc(OCC(=O)N[C@@H](CCCNC(=N)N)C(=O)N[C@@H](CCCNC(=N)N)C(=O)OC)c3c(=O)c12	25 (≈ 19.2 µM)	25 (≈ 19.2 µM)	25 (≈ 19.2 µM)	25 (≈ 19.2 µM)	
CC(C)=CCOc1cc(O)c2c(=O)c3c(O)cc(OCC=C(C)C)cc3oc2c1	> 50	> 50	> 50	> 50	
CC(C)=CCOc1cc(OCC(=O)N[C@@H](CCCNC(=N)N)C(N)=O)c2c(=O)c3c(OCC(=O)N[C@@H](CCCNC(=N)N)C(N)=O)cc(OCC=C(C)C)cc3oc2c1	12.5 (≈ 15.2 µM)	6.25 (≈ 7.59 µM)	12.5 (≈ 15.2 µM)	6.25 (≈ 7.59 µM)	
COc1c(N2CCNC(C)C2)c(F)cc2c(=O)c(C(=O)O)cn(C3CC3)c12 (stereo not drawn) [GATIFLOXACIN]					Ratio (Staphylococcus aureus [9]): 64
CN[C@H](CC(C)C)C(=O)N[C@H]1C(=O)N[C@@H](CC(N)=O)C(=O)N[C@H]2C(=O)N[C@H]3C(=O)N[C@H](C(=O)N[C@H](C(=O)O)c4cc(O)cc(O)c4-c4cc3ccc4O)[C@H](O)c3ccc(c(Cl)c3)Oc3cc2cc(c3O[C@@H]2O[C@H](CO)[C@@H](O)[C@H](O)[C@H]2O[C@H]2C[C@](C)(N)[C@H](O)[C@H](C)O2)Oc2ccc(cc2Cl)[C@H]1O [VANCOMYCIN]	1.56 (≈ 1.08 µM)	1.56 (≈ 1.08 µM)	1.56 (≈ 1.08 µM)	3.13 (≈ 2.16 µM)	MIC (Enterococcus faecium [10]): > 50 µg/mL; MIC (Staphylococcus aureus [11]): 0.78 µg/mL (≈ 0.538 µM); MIC (Staphylococcus aureus [12]): 1.56 µg/mL (≈ 1.08 µM); MIC (Staphylococcus aureus [13]): 1.56 µg/mL (≈ 1.08 µM); MIC (Staphylococcus aureus [14]): 0.78 µg/mL (≈ 0.538 µM); MIC (Staphylococcus aureus [15]): 0.78 µg/mL (≈ 0.538 µM); MIC (Enterococcus faecalis): 1.56 µg/mL (≈ 1.08 µM); MIC (Staphylococcus aureus [16]): 0.78 µg/mL (≈ 0.538 µM); MIC (Staphylococcus aureus [17]): 1.56 µg/mL (≈ 1.08 µM); MIC (Enterococcus hirae): 0.78 µg/mL (≈ 0.538 µM); MIC (Staphylococcus aureus [18]): 1.56 µg/mL (≈ 1.08 µM); MIC (Staphylococcus aureus [19]): 0.78 µg/mL (≈ 0.538 µM); MIC (Enterococcus faecium [20]): > 50 µg/mL; MIC (Staphylococcus aureus [21]): 1.56 µg/mL (≈ 1.08 µM); MIC (Enterococcus faecium [22]): > 50 µg/mL; MIC (Staphylococcus aureus [23]): 0.78 µg/mL (≈ 0.538 µM); MIC (Staphylococcus aureus [24]): 1.56 µg/mL (≈ 1.08 µM)

Reference: ChEMBL document CHEMBL4052597, “Symmetrically Substituted Xanthone Amphiphiles Combat Gram-Positive Bacterial Resistance with Enhanced Membrane Selectivity” (J Med Chem, 2017)
